ChEMBL document CHEMBL5705892, “MK-2206, an allosteric Akt inhibitor, enhances antitumor efficacy by standard chemotherapeutic agents or molecular targeted drugs in vitro and in vivo” (Mol Cancer Ther, 2010)
Activity calls are given as the source filed them. The calls are words filed in the database; no cut-off is given here.

Columns and labels:
MDA-MB-468 [1] = assay: Synergistic antiproliferative activity against human MDA-MB-468 cells assessed as combination index at ED75 treated 24 hrs prior to lapatinib and measured after 72 hrs by celltiter-glo assay; assay type: functional; conditions: time 96 hrs
MDA-MB-468 [2] = assay: Synergistic antiproliferative activity against lapatinib pretreated human MDA-MB-468 cells assessed as combination index at ED50 measured after 72 hrs by celltiter-glo assay; assay type: functional
[3] = target: RAC-alpha serine/threonine-protein kinase (Homo sapiens) (UniProt P31749); assay: Inhibition of AKT in human HCC827 cells assessed as reduction in AKT phosphorylation at S473 residue at 5 umol/L measured after 5 hrs by Western blot analysis; assay type: cell-based; conditions: dose 5.0 µmol/L
HCC1954 = assay: Synergistic antiproliferative activity against human HCC1954 cells assessed as combination index at ED90 measured after 72 hrs in presence of lapatinib by celltiter-glo assay; assay type: functional
Summary of the method: (§1)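 Cells grown in RPMI 1640 with 10% heat-inactivated FBS at 37°C, 5% CO₂. Seeded at 2 to 3 × 10³ per well; drugs added 24 h later. […] Viability read as cellular ATP by CellTiter-Glo. CI calculated by Chou–Talalay from median-effect plots at ED50, ED75 and ED90.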

NCI-N87 = assay: Synergistic antiproliferative activity against lapatinib pretreated human NCI-N87 cells assessed as combination index at ED75 measured after 72 hrs by celltiter-glo assay; assay type: functional
[4] = Toxicity in human SK-OV-3 cells xenografted CB17/icr SCID mouse assessed as body weight loss at 60 to 120 mg/kg, po administered 3 times per week for 2 weeks starting 2 hrs post lapatinib treatment and measured during compound dosing; assay type: organism-based; conditions: in vivo, 336 h, dose 60-120 mg/kg
Summary of the method: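 SK-OV-3 cells in 50% Matrigel/PBS injected s.c. into flank of female C.B-17/ICR-scid mice; dosing began after 3 wk, randomized at mean tumour 0.13 cm³ (n = 5). Lapatinib 100 mg/kg p.o. in distilled water 5 d/wk for 2 wk; MK-2206 in 30% Captisol p.o. days 0, 2, 4, 7, 9, 11. Body weight and physical signs monitored.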

NCI-H23 = assay: Synergistic antiproliferative activity against human NCI-H23 cells assessed as fold change in erlotinib IC50 at 1 umol/L measured after 72 hrs in presence of erlotinib by celltiter-glo assay relative to erlotinib alone; assay type: functional; conditions: dose 1 µmol/L
SK-OV-3 = assay: Synergistic antiproliferative activity against human SK-OV-3 cells assessed as combination index at ED90 measured after 96 hrs in presence of lapatinib by celltiter-glo assay; assay type: functional
A2780 [5] = assay: Synergistic antiproliferative activity against human A2780 cells assessed as combination index at ED50 measured after 72 hrs in presence of gemcitabine by celltiter-glo assay; assay type: functional
Summary of the method: (§2)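 Cells were seeded at 2–3 × 10³ per well in RPMI 1640 with 10% FBS. At 24 h, MK-2206 and the partner drug were added simultaneously at constant concentration ratios spanning each agent's IC₅₀, for 72 h. Growth was read as cellular ATP by CellTiter-Glo. CI was taken from median-effect plots of each agent alone and in combination (Chou–Talalay), at ED₅₀, ED₇₅ and ED₉₀.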

NCI-H441 [6] = assay: Synergistic antiproliferative activity against human NCI-H441 cells assessed as combination index at ED25 to ED90 measured after 72 hrs in presence of gemcitabine by celltiter-glo assay; assay type: functional
NCI-H292 = assay: Synergistic antiproliferative activity against human NCI-H292 cells assessed as combination index at ED90 measured after 72 hrs in presence of erlotinib by celltiter-glo assay; assay type: functional
[7] = target: RAC-alpha serine/threonine-protein kinase (Homo sapiens) (UniProt P31749); assay: Inhibition of AKT phosphorylation at S473 residue in human NCI-H661 cells at 3 umol/L measured after 4 to 24 hrs in presence of gemcitabine by MSD assay; conditions: time 4-24 hrs
[8] = Toxicity in human HCC70 cells xenografted CB17/icr SCID mouse at 120 mg/kg, po administered 3 times per week for 3 weeks starting 2 hrs post-lapatinib treatment and measured during compound dosing; assay type: organism-based; conditions: in vivo, 504 h
Summary of the method: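 HCC70 cells in 50% Matrigel/PBS injected s.c. into flank of female C.B-17/ICR-scid mice; dosing began after 3 wk, groups randomized at mean tumour 0.2 cm³ (n = 5). Lapatinib 100 mg/kg p.o. in distilled water, 5 d/wk for 3 wk; MK-2206 in 30% Captisol p.o. 3×/wk for 3 wk, given 2 h after lapatinib. Body weight and physical signs monitored throughout.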

A2780 [9] = assay: Synergistic antiproliferative activity against human A2780 cells assessed as combination index at ED75 measured after 72 hrs in presence of carboplatin by celltiter-glo assay; assay type: functional; summary of the method: as §2
NCI-H1993 = assay: Induction of apoptosis in human NCI-H1993 cells assessed as fold induction of capsase-3/7 activity measured after 24 to 48 hrs in presence of gemcitabine by caspase-glo 3/7 assay; assay type: functional; conditions: time 24-48 hrs
[10] = Toxicity in human NCI-H292 cells xenografted CD-1 mouse assessed as weight loss at 360 mg/kg, po administered once a week for 2 weeks starting 2 hrs post-erlotinib treatment and measured on day 16; assay type: organism-based; conditions: in vivo, 384 h, time 16 day
Summary of the method: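 Female CD1-nude mice bearing s.c. NCI-H292 tumours (cells in 50% Matrigel/50% PBS, left flank), randomized at mean 0.2 cm³, n=5/group. Body weight monitored; treatment period ended day 16.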

[11] = Toxicity in human PC-3 cells xenografted CD1 nude mouse assessed as body weight loss at 120 mg/kg, po administered 3 times per week for 2 weeks measured during compound dosing relative to control; assay type: organism-based; conditions: in vivo, 336 h
Summary of the method: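 Male CD1-nude mice with s.c. PC-3 tumours (50% Matrigel/50% PBS, left flank), randomized at mean 0.2 cm³, n=5/group, treated from 25 d post-implant. Body weight monitored versus vehicle-only controls.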

SK-BR-3 = assay: Synergistic antiproliferative activity against human SK-BR-3 cells assessed as combination index at ED90 treated 24 hrs prior to lapatinib and measured after 72 hrs by celltiter-glo assay; assay type: functional; conditions: time 96 hrs
BT-20 = assay: Synergistic antiproliferative activity against human BT-20 cells assessed as combination index at ED75 measured after 72 hrs in presence of docetaxel by celltiter-glo assay; assay type: functional; summary of the method: as §1
[12] = target: RAC-alpha serine/threonine-protein kinase (Homo sapiens) (UniProt P31749); assay: Inhibition of AKT in human HCC70 cells assessed as reduction in S6 phosphorylation at S240/S244 residues at 1 umol/L measured after 3 to 24 hrs in presence of lapatinib by Western blot analysis; assay type: cell-based; conditions: dose 1.0 µmol/L, time 3-24 hrs
Summary of the method: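 HCC70 cells at ~70% confluence were exposed to 10 µmol/L lapatinib, 1 µmol/L MK-2206, or both, for 0, 3, 6, 12 or 24 h. Lysates were prepared in Triton X-100/Tris buffer (pH 7.5) with protease and phosphatase inhibitors. Immunoblots after SDS-PAGE and nitrocellulose transfer were probed for pAkt and pS6.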

NCI-H441 [13] = assay: Induction of apoptosis in human NCI-H441 cells assessed as fold induction of capsase-3/7 activity measured after 24 to 48 hrs in presence of gemcitabine by caspase-glo 3/7 assay; assay type: functional; conditions: time 24-48 hrs

RAC-alpha serine/threonine-protein kinase (Homo sapiens), sequence (P31749 whole entry): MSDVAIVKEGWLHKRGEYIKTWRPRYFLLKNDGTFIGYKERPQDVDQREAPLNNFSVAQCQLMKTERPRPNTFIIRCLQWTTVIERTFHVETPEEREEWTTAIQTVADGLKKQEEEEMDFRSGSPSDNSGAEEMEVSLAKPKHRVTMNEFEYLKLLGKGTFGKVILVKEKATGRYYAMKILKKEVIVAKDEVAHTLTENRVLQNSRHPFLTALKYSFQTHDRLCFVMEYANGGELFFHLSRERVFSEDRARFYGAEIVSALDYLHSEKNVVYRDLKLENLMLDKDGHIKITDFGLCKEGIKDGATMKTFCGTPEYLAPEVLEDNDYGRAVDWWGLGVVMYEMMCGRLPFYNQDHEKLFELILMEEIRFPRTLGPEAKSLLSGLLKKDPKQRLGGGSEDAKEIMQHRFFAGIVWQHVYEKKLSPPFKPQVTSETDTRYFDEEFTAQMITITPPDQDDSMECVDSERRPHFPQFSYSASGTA

Q: With `Cl.NC1(c2ccc(-c3nc4ccn5c(=O)[nH]nc5c4cc3-c3ccccc3)cc2)CCC1` as the compound, how does the CI75 (MDA-MB-468 [1]) read?
A: 0.18

Q: And the CI50 (MDA-MB-468 [2])?
A: 0.18

Q: And the inhibition [3]?
A: Active

Q: And the CI90 (HCC1954)?
A: 0.11

Q: And the CI75 (NCI-N87)?
A: 0.18

Q: And the Activity [4]?
A: Non-Toxic

Q: What about the “Ratio IC50” value (NCI-H23) of the same compound?
A: 2.4

Q: What about the CI90 (SK-OV-3) of the same compound?
A: 0.18

Q: And the CI50 (A2780 [5])?
A: 0.57

Q: What about the CI (NCI-H441 [6]) of the same compound?
A: 0.37

Q: What about the CI90 (NCI-H292) of the same compound?
A: 0.28

Q: And the inhibition [7]?
A: Active

Q: What about the Activity [8] of the same compound?
A: Non-Toxic

Q: What about the CI75 (A2780 [9]) of the same compound?
A: 0.43

Q: What about the “fold change (FC)” value (NCI-H1993) of the same compound?
A: 1.2

Q: And the Activity [10]?
A: Non-Toxic

Q: And the Activity [11]?
A: 8%

Q: What about the CI90 (SK-BR-3) of the same compound?
A: 0.18

Q: What about the CI75 (BT-20) of the same compound?
A: 0.7

Q: And the inhibition [12]?
A: Active

Q: And the “fold change (FC)” value (NCI-H441 [13])?
A: 2.3
